# In ChEMBL document CHEMBL4819114, “Discovery of a potent and selective Axl inhibitor in preclinical model” (Bioorg Med Chem, 2021):
# Calls of active or inactive are those of the source. The rule behind the calls is not given here.
# Experiments:
# [1] = Kinetic solubility of compound in PBS buffer at pH 7 incubated for 15 mins by HPLC-UV analysis
# [2] = Metabolic stability in mouse liver microsomes assessed as residual ratio measured after 30 mins in presence of NADPH by LC-MS/MS analysis relative to absence of NADPH; assay type: ADME, Microsome; details: read-out: Stabilty
# How it was run: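 Incubation with mouse liver microsomes (0.5 mg/mL), 30 min at 37 °C, in 0.1 M potassium phosphate pH 7.4, 0.1 mM EDTA, 6 mM MgCl2 and an NADPH-generating system (β-NADP+, glucose-6-phosphate, G6P dehydrogenase). Quenched with acetonitrile/methanol (7:3) containing propranolol internal standard, then LC-MS/MS. Residual ratio with NADPH taken relative to without NADPH.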
# [3] = Cmax in CAnN.Cg-Foxnlnu/Cr1Crlj mouse at 30 mg/kg, po measured upto 24 hrs by LC-MS/MS analysis; assay type: ADME, organism-based; set-up: route oral, dose 30 mg/kg, time <=24; details: in vivo
# How it was run: (§1)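 Single oral dose in DMSO/Tween80/5% glucose (7:13:80, v/v/v) to female mice. Blood taken from retinal vein at 0.5, 1, 2, 8 and 24 h and spun to plasma. Plasma precipitated with 20 volumes acetonitrile/methanol (7:3) containing propranolol and niflumic acid internal standards, then analysed by LC-MS/MS. Cmax, tmax and AUC(0-24h) derived from mean plasma concentration.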
# [4] = target: Hepatocyte growth factor receptor (Homo sapiens) (UniProt P08581); assay: Inhibition of c-Met (unknown origin)
# [5] = target: Tyrosine-protein kinase Lck (Homo sapiens) (UniProt P06239); assay: Inhibition of LCK (unknown origin)
# [6] = Toxicity in C3H mouse xenografted with mouse BaF3 cells assessed as effect on body weight at 1 to 10 mg/kg, po administered for 4 days and measured on day 4; details: in vivo, 96 h
# [7] = target: T1, Tyrosine-protein kinase receptor TYRO3 (Homo sapiens) (UniProt Q06418); assay: Inhibition of Tyro3 (unknown origin)
# T1 sequence (whole entry): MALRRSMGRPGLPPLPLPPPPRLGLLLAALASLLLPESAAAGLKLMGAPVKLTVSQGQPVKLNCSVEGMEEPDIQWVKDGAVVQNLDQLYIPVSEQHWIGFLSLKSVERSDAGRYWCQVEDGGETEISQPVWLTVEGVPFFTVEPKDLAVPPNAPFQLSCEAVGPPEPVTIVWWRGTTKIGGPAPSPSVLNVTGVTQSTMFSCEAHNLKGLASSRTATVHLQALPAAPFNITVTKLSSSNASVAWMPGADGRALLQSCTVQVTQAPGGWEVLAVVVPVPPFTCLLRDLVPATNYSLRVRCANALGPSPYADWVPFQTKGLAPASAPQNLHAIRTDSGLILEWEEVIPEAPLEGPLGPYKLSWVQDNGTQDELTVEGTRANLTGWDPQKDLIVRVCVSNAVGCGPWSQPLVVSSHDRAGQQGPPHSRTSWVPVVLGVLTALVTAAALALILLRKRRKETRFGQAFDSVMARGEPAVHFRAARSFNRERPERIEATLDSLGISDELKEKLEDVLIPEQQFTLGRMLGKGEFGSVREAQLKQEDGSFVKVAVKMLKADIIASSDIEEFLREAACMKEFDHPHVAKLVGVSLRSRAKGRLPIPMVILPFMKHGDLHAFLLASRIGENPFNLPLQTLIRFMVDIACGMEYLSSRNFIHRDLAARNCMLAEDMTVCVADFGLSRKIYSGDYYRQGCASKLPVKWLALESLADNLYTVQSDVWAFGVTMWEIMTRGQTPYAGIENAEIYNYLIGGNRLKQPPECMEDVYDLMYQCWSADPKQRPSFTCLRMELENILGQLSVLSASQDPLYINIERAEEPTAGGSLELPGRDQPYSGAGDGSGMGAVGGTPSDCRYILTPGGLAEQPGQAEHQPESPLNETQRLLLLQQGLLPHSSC
# [8] = AUC (0 to 24 hrs) in CAnN.Cg-Foxnlnu/Cr1Crlj mouse at 30 mg/kg, po measured upto 24 hrs by LC-MS/MS analysis; assay type: ADME, organism-based; set-up: route oral, dose 30 mg/kg, time <=24; details: in vivo; how it was run: as §1
# [9] = Tmax in CAnN.Cg-Foxnlnu/Cr1Crlj mouse at 100 mg/kg, po measured upto 24 hrs by LC-MS/MS analysis; assay type: ADME, organism-based; details: in vivo; how it was run: as §1
# [10] = Cmax in CAnN.Cg-Foxnlnu/Cr1Crlj mouse at 100 mg/kg, po measured upto 24 hrs by LC-MS/MS analysis; assay type: ADME, organism-based; set-up: route oral, dose 100 mg/kg, time <=24; details: in vivo; how it was run: as §1
# [11] = AUC (0 to 24 hrs) in CAnN.Cg-Foxnlnu/Cr1Crlj mouse at 10 mg/kg, po measured upto 24 hrs by LC-MS/MS analysis; assay type: ADME, organism-based; set-up: route oral, dose 10 mg/kg, time <=24; details: in vivo; how it was run: as §1
# [12] = Toxicity in BALB/c mouse assessed as effect on body weight at 100 mg/kg, po administered for 14 days; assay type: organism-based; details: in vivo, 336 h, time 14 day
# How it was run: (§2)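 Female BALB/cAJcl mice (n = 3 or 5/group) dosed orally once daily for 14 days at 100 mg/kg; controls untreated. Body weight tracked. At necropsy after dosing, eyes fixed in 3% glutaraldehyde/2.5% formalin, paraffin-embedded, sectioned, stained with hematoxylin-eosin, and the retina examined histopathologically.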
# [13] = Cmax in CAnN.Cg-Foxnlnu/Cr1Crlj mouse at 10 mg/kg, po measured upto 24 hrs by LC-MS/MS analysis; assay type: ADME, organism-based; set-up: route oral, dose 10 mg/kg, time <=24; details: in vivo; how it was run: as §1
# [14] = Tmax in CAnN.Cg-Foxnlnu/Cr1Crlj mouse at 30 mg/kg, po measured upto 24 hrs by LC-MS/MS analysis; assay type: ADME, organism-based; details: in vivo; how it was run: as §1
# [15] = AUC (0 to 24 hrs) in CAnN.Cg-Foxnlnu/Cr1Crlj mouse at 100 mg/kg, po measured upto 24 hrs by LC-MS/MS analysis; assay type: ADME, organism-based; set-up: route oral, dose 100 mg/kg, time <=24; details: in vivo; how it was run: as §1
# BaF3 = assay: Antitumor activity against mouse BaF3 cells expressing Axl xenografted in C3H mouse assessed as reduction in tumor growth at 1 to 10 mg/kg, po administered for 4 days and measured on day 4; details: dose 1-10 mg/kg, time 4.0 day
# [16] = Tmax in CAnN.Cg-Foxnlnu/Cr1Crlj mouse at 10 mg/kg, po measured upto 24 hrs by LC-MS/MS analysis; assay type: ADME, organism-based; details: in vivo; how it was run: as §1
# [17] = Toxicity in BALB/c mouse assessed as induction of necrosis in photoreceptor cells at 100 mg/kg, po administered for 14 days hematoxylin and eosin staining based assay; assay type: organism-based; details: in vivo, 336 h, time 14 day; how it was run: as §2
# Sequence of Hepatocyte growth factor receptor (Homo sapiens) (P08581 whole entry): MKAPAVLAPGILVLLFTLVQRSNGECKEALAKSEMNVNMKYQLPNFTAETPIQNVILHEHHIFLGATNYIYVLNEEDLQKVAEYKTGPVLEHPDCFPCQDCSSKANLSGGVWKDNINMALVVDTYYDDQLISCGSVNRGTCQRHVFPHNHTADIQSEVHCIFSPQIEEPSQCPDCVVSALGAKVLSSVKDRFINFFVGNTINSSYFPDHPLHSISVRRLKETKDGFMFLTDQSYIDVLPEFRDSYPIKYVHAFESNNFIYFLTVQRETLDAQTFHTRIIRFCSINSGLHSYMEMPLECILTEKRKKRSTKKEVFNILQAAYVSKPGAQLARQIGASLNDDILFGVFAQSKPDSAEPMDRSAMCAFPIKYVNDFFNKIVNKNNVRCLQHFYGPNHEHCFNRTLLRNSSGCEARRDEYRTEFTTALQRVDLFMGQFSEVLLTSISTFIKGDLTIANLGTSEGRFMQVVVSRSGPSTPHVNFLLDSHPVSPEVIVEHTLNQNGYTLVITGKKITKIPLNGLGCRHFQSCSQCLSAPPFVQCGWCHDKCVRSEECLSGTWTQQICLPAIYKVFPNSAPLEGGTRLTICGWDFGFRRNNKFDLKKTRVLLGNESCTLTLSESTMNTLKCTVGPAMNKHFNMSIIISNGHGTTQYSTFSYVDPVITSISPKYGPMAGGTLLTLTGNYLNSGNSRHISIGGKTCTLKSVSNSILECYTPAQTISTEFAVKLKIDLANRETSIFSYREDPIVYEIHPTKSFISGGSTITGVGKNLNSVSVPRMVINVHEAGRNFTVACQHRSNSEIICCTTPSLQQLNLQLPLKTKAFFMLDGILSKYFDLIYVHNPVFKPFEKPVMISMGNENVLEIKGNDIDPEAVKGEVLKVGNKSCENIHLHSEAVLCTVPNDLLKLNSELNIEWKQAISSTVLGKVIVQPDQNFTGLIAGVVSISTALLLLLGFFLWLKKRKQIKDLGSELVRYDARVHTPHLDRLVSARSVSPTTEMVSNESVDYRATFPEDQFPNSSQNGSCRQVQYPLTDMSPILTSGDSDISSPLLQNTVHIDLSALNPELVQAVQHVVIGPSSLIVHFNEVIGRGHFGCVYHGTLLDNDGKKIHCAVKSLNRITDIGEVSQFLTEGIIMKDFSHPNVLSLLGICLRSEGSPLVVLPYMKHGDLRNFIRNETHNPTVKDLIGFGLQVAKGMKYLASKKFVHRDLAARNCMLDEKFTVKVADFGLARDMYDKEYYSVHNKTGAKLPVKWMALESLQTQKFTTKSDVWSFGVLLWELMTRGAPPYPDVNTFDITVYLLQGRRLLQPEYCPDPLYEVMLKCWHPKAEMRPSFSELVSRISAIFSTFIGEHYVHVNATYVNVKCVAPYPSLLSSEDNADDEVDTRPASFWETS
# Sequence of Tyrosine-protein kinase Lck (Homo sapiens) (P06239 2-509 limits assumed): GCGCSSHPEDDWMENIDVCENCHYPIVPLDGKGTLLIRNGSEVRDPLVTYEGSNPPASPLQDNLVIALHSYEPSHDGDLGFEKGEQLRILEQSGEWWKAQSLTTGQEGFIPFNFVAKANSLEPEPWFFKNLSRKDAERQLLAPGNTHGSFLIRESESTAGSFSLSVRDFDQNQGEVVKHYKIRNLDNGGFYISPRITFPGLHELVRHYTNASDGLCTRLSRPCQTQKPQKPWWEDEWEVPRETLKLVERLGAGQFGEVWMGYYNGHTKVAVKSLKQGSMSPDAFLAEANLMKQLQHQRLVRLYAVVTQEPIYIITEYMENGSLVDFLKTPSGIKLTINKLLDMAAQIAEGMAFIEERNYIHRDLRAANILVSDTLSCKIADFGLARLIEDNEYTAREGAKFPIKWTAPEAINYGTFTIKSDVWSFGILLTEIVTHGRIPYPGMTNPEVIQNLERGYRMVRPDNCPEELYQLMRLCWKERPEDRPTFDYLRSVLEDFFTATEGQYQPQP
SMILES,solubility kinetic at 0.25 h [1],remaining at 0.5 h [2],other results
CN1CCC(CC(=O)Nc2cc(Oc3ccc(NC(=O)c4cc5c(n(-c6ccccc6)c4=O)CCCC5=O)c(F)c3)ccn2)CC1,73 µM,75%,
CC(C)n1cc(C(=O)Nc2ccc(Oc3cc(NC(=O)N4CCC(N5CCN(C)CC5)CC4)ncn3)cc2)c(=O)n(-c2ccc(F)cc2)c1=O,89 µM,88%,Cmax [3]: 3790 ng/mL; inhibition [4]: inactive; inhibition [5]: inactive; Activity [6]: Non-Toxic; inhibition [7]: inactive; AUC(0-t) [8]: 18100 ng·h/mL; Tmax [9]: 2 h; Cmax [10]: 13500 ng/mL; AUC(0-t) [11]: 7290 ng·h/mL; Activity [12]: Non-Toxic; Cmax [13]: 1580 ng/mL; Tmax [14]: 2 h; AUC(0-t) [15]: 72700 ng·h/mL; TGI (BaF3): Active; Tmax [16]: 2 h; Activity [17]: Non-Toxic
CC(C)n1cc(C(=O)Nc2ccc(Oc3ccnc(NC(=O)CC4CCN(C)CC4)c3)cc2)c(=O)n(-c2ccc(F)cc2)c1=O,80 µM,81%,
CC(C)n1cc(C(=O)Nc2ccc(Oc3cc(NC(=O)N4CC(N5CCCC5)C4)ncn3)cc2)c(=O)n(-c2ccc(F)cc2)c1=O,80 µM,1.3%,
CN1CCN(C2CCN(C(=O)Nc3cc(Oc4ccc(NC(=O)c5cn(C)c(=O)n(-c6ccc(F)cc6)c5=O)cc4)ncn3)CC2)CC1,90 µM,99%,
CN1CCN(C2CCN(C(=O)Nc3cc(Oc4ccc(NC(=O)c5cn(C6CC6)c(=O)n(-c6ccc(F)cc6)c5=O)cc4)ncn3)CC2)CC1,89 µM,87%,
CN1CCN(C2CCN(C(=O)Nc3cc(Oc4ccc(NC(=O)c5cn(C6CCCC6)c(=O)n(-c6ccc(F)cc6)c5=O)cc4)ncn3)CC2)CC1,80 µM,82%,
CC(C)n1cc(C(=O)Nc2ccc(Oc3cc(NC(=O)N4CC(O)C4)ncn3)cc2)c(=O)n(-c2ccc(F)cc2)c1=O,83 µM,92%,
CN1CCC(CC(=O)Nc2cc(Oc3ccc(NC(=O)c4cn(C5CCCC5)c(=O)n(-c5ccc(F)cc5)c4=O)cc3F)ccn2)CC1,70 µM,63%,
CC(C)n1cc(C(=O)Nc2ccc(Oc3cc(NC(=O)C4CC4)ncn3)cc2)c(=O)n(-c2ccc(F)cc2)c1=O,6 µM,83%,
CN1CCC(CC(=O)Nc2cc(Oc3ccc(NC(=O)c4cn(C5CC5)c(=O)n(-c5ccc(F)cc5)c4=O)cc3F)ccn2)CC1,82 µM,78%,
CN1CCC(CC(=O)Nc2cc(Oc3ccc(NC(=O)c4cc5c(n(-c6ccccc6)c4=O)CCCC5=O)cc3F)ccn2)CC1,75 µM,71%,
CC(C)n1cc(C(=O)Nc2cc(F)c(Oc3ccnc(NC(=O)N4CCC(N5CCN(C)CC5)CC4)c3)cc2F)c(=O)n(-c2ccc(F)cc2)c1=O,76 µM,86%,inhibition [4]: Active; inhibition [5]: Active; inhibition [7]: Active; Activity [12]: Non-Toxic; Activity [17]: Toxic
CN1CCC(CC(=O)Nc2cc(Oc3cc(F)c(NC(=O)c4cc5c(n(-c6ccccc6)c4=O)CCCC5=O)cc3F)ccn2)CC1,50 µM,72%,
CN1CCN(C2CCN(C(=O)Nc3cc(Oc4cc(F)c(NC(=O)c5cc6c(n(-c7ccccc7)c5=O)CCCC6=O)cc4F)ccn3)CC2)CC1,43 µM,78%,
CC(C)n1cc(C(=O)Nc2ccc(Oc3ccnc(NC(=O)CC4CCN(C)CC4)c3)cc2F)c(=O)n(-c2ccc(F)cc2)c1=O,78 µM,76%,
CC(C)n1cc(C(=O)Nc2ccc(Oc3cc(NC(=O)N4CCC4)ncn3)cc2)c(=O)n(-c2ccc(F)cc2)c1=O,36 µM,79%,
CN1CCC(CC(=O)Nc2cc(Oc3ccc(NC(=O)c4cc5c(n(-c6ccccc6)c4=O)CCCC5=O)cc3)ccn2)CC1,77 µM,77%,
CC(C)n1cc(C(=O)Nc2ccc(Oc3ccnc(NC(=O)CN(C)C)c3)cc2)c(=O)n(-c2ccc(F)cc2)c1=O,32 µM,19%,
CC(C)n1cc(C(=O)Nc2ccc(Oc3cc(NC(=O)N4CCCC4)ncn3)cc2)c(=O)n(-c2ccc(F)cc2)c1=O,1 µM,59%,
CC(C)n1cc(C(=O)Nc2ccc(Oc3cc(NC(=O)N4CC(N(C)C)C4)ncn3)cc2)c(=O)n(-c2ccc(F)cc2)c1=O,,0.3%,
